Experimental data reported in ChEMBL document CHEMBL1157034, “Synthesis of 1-benzyl-3-(5-hydroxymethyl-2-furyl)selenolo[3,2-c]pyrazole derivatives as new anticancer agents” (Eur J Med Chem, 2010).

Columns and labels:
U-251 = test: Antitumor activity against human U251 cells after 48 hrs by MTT assay; format: functional; conditions: U-251, 48 h
SNB-19 = test: Antitumor activity against human SNB19 cells after 48 hrs by MTT assay; format: functional; conditions: SNB-19, 48 h
HOP-62 = test: Antitumor activity against human HOP62 cells after 48 hrs by MTT assay; format: functional; conditions: HOP-62, 48 h
NCI-H226 = test: Antitumor activity against human NCI-H226 cells after 48 hrs by MTT assay; format: functional, cell-based; conditions: NCI-H226, 48 h
How it was run: (§1)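 Cells grown at 37 °C in humidified 5% CO2, seeded at 1×10^4 cells/well, and allowed to attach for 24 h. They were then exposed to a range of concentrations for 48 h, washed with PBS, and given 1 mg/ml MTT for 2 h. Formazan was dissolved in DMSO and read at 570 nm.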

A498 = test: Antitumor activity against human A498 cells after 48 hrs by MTT assay; format: functional; conditions: A498, 48 h; how it was run: as §1
COLO 205 = test: Antitumor activity against human COLO205 cells after 48 hrs by MTT assay; format: functional; conditions: COLO 205, 48 h
OVCAR-4 = test: Antitumor activity against human OVCAR4 cells after 48 hrs by MTT assay; format: functional; conditions: OVCAR-4, 48 h
HCC 2998 = test: Antitumor activity against human HCC2998 cells after 48 hrs by MTT assay; format: functional; conditions: HCC 2998, 48 h
MDA-MB-231 = test: Antitumor activity against human MDA-MB-231 cells after 48 hrs by MTT assay; format: functional; conditions: MDA-MB-231, 48 h
SF-295 = test: Antitumor activity against human SF295 cells after 48 hrs by MTT assay; format: functional; conditions: SF-295, 48 h
[1] = Antitumor activity against human Hs 578T cells after 48 hrs by MTT assay; format: functional
UACC-62 = test: Antitumor activity against human UACC62 cells after 48 hrs by MTT assay; format: functional; conditions: UACC-62, 48 h
T47D = test: Antitumor activity against human T47D cells after 48 hrs by MTT assay; format: functional
SF-268 = test: Antitumor activity against human SF268 cells after 48 hrs by MTT assay; format: functional; conditions: SF-268, 48 h
CAKI-1 = test: Antitumor activity against human Caki1 cells after 48 hrs by MTT assay; format: functional; conditions: CAKI-1, 48 h
OVCAR-8 = test: Antitumor activity against human OVCAR8 cells after 48 hrs by MTT assay; format: functional; conditions: OVCAR-8, 48 h
BT-549 = test: Antitumor activity against human BT549 cells after 48 hrs by MTT assay; format: functional; conditions: BT-549, 48 h
SK-OV-3 = test: Antitumor activity against human SKOV3 cells after 48 hrs by MTT assay; format: functional; conditions: SK-OV-3, 48 h
MCF7 = test: Antitumor activity against human MCF7 cells after 48 hrs by MTT assay; format: functional; conditions: MCF7, 48 h
[2] = Antitumor activity against human […] cells after 48 hrs by MTT assay; format: functional
TK-10 = test: Antitumor activity against human TK10 cells after 48 hrs by MTT assay; format: functional; conditions: TK-10, 48 h
K562 = test: Antitumor activity against human K562 cells after 48 hrs by MTT assay; format: functional; conditions: K562, 48 h
SK-MEL-2 = test: Antitumor activity against human SK-MEL-2 cells after 48 hrs by MTT assay; format: functional; conditions: SK-MEL-2, 48 h
SW-620 = test: Antitumor activity against human SW620 cells after 48 hrs by MTT assay; format: functional; conditions: SW-620, 48 h
HT-29 = test: Antitumor activity against human HT-29 cells after 48 hrs by MTT assay; format: functional; conditions: HT-29, 48 h
NCI-H23 = test: Antitumor activity against human NCI-H23 cells after 48 hrs by MTT assay; format: functional; conditions: NCI-H23, 48 h
HCT-15 = test: Antitumor activity against human HCT15 cells after 48 hrs by MTT assay; format: functional; conditions: HCT-15, 48 h
HOP-92 = test: Antitumor activity against human HOP92 cells after 48 hrs by MTT assay; format: functional; conditions: HOP-92, 48 h
A549 = test: Antitumor activity against human A549 cells after 48 hrs by MTT assay; format: functional; conditions: A549, 48 h
Malme-3M = test: Antitumor activity against human MALME-3M cells after 48 hrs by MTT assay; format: functional
NCI-H460 = test: Antitumor activity against human NCI-H460 cells after 48 hrs by MTT assay; format: functional; conditions: NCI-H460, 48 h
[3] = read-out: pLC50 (the source's name) (converted)

SMILES: OCc1ccc(-c2nn(Cc3ccccc3)c3cc[se]c23)o1
- GI50 (U-251): 27.5 µM
- CC50 (U-251; [3]): > 100 µM
- TGI (U-251; read-out: pTGI): > 100 µM
- GI50 (SNB-19): 49 µM
- CC50 (SNB-19; [3]): > 100 µM
- TGI (SNB-19; read-out: pTGI): > 100 µM
- GI50 (HOP-62): 39.8 µM
- CC50 (HOP-62; [3]): > 100 µM
- TGI (HOP-62; read-out: pTGI): > 100 µM
- GI50 (NCI-H226): 0.316 µM
- TGI (NCI-H226; read-out: pTGI (converted)): 0.977 µM
- GI50 (A498; read-out: pGI50 (converted)): 0.162 µM
- CC50 (A498; read-out: pLC50 (converted)): 0.631 µM
- TGI (A498; read-out: pTGI): 0.324 µM
- GI50 (COLO 205): 29.5 µM
- CC50 (COLO 205; [3]): > 100 µM
- TGI (COLO 205; read-out: pTGI): > 100 µM
- GI50 (OVCAR-4): 26.3 µM
- CC50 (OVCAR-4; [3]): > 100 µM
- TGI (OVCAR-4; read-out: pTGI): > 100 µM
- GI50 (HCC 2998): 32.4 µM
- CC50 (HCC 2998; [3]): > 100 µM
- TGI (HCC 2998; read-out: pTGI): > 100 µM
- GI50 (MDA-MB-231): 36.3 µM
- CC50 (MDA-MB-231; [3]): > 100 µM
- TGI (MDA-MB-231; read-out: pTGI): > 100 µM
- GI50 (SF-295): 19.1 µM
- CC50 (SF-295; [3]): > 100 µM
- TGI (SF-295; read-out: pTGI (converted)): 63.1 µM
- GI50 [1]: 20 µM
- CC50 [1, 3]: > 100 µM
- TGI ([1]; read-out: pTGI (converted)): 74.1 µM
- GI50 (UACC-62): 2.19 µM
- CC50 (UACC-62; [3]): > 100 µM
- TGI (UACC-62; read-out: pTGI (converted)): 55 µM
- GI50 (T47D): 21.4 µM
- CC50 (T47D; [3]): > 100 µM
- TGI (T47D; read-out: pTGI (converted)): 89.1 µM
- GI50 (SF-268): 40.7 µM
- CC50 (SF-268; [3]): > 100 µM
- TGI (SF-268; read-out: pTGI): > 100 µM
- CC50 (CAKI-1; [3]): > 100 µM
- TGI (CAKI-1; read-out: pTGI): > 100 µM
- GI50 (OVCAR-8; read-out: pGI50 (converted)): 55 µM
- CC50 (OVCAR-8; [3]): > 100 µM
- TGI (OVCAR-8; read-out: pTGI): > 100 µM
- GI50 (BT-549): 25.1 µM
- CC50 (BT-549; [3]): > 100 µM
- TGI (BT-549; read-out: pTGI (converted)): 95.5 µM
- GI50 (SK-OV-3; read-out: pGI50 (converted)): 46.8 µM
- CC50 (SK-OV-3; [3]): > 100 µM
- TGI (SK-OV-3; read-out: pTGI): > 100 µM
- GI50 (MCF7; read-out: pGI50 (converted)): 11.2 µM
- CC50 (MCF7; [3]): > 100 µM
- TGI (MCF7; read-out: pTGI): > 100 µM
- GI50 [2]: 22.4 µM
- CC50 [2, 3]: > 100 µM
- TGI ([2]; read-out: pTGI): > 100 µM
- GI50 (TK-10; read-out: pGI50 (converted)): 1.7 µM
- CC50 (TK-10; [3]): > 100 µM
- TGI (TK-10; read-out: pTGI): > 100 µM
- GI50 (K562): 25.1 µM
- CC50 (K562; [3]): > 100 µM
- TGI (K562; read-out: pTGI): > 100 µM
- GI50 (SK-MEL-2): 35.5 µM
- CC50 (SK-MEL-2; [3]): > 100 µM
- TGI (SK-MEL-2; read-out: pTGI): > 100 µM
- GI50 (SW-620): 35.5 µM
- CC50 (SW-620; [3]): > 100 µM
- TGI (SW-620; read-out: pTGI): > 100 µM
- GI50 (HT-29): 33.9 µM
- CC50 (HT-29; [3]): > 100 µM
- TGI (HT-29; read-out: pTGI): > 100 µM
- GI50 (NCI-H23): 42.7 µM
- CC50 (NCI-H23; [3]): > 100 µM
- TGI (NCI-H23; read-out: pTGI): > 100 µM
- GI50 (HCT-15): 30.2 µM
- CC50 (HCT-15; [3]): > 100 µM
- TGI (HCT-15; read-out: pTGI): > 100 µM
- GI50 (HOP-92): 18.2 µM
- CC50 (HOP-92; [3]): > 100 µM
- TGI (HOP-92; read-out: pTGI (converted)): 79.4 µM
- GI50 (A549): 36.3 µM
- CC50 (A549; [3]): > 100 µM
- TGI (A549; read-out: pTGI): > 100 µM
- GI50 (Malme-3M): 25.7 µM
- CC50 (Malme-3M; [3]): > 100 µM
- TGI (Malme-3M; read-out: pTGI): > 100 µM
- GI50 (NCI-H460): 28.2 µM
- CC50 (NCI-H460; [3]): > 100 µM
- TGI (NCI-H460; read-out: pTGI): > 100 µM
